Measured values gathered from unrelated publications.
Compare with care: the assays were run in different laboratories.
Target: Dual specificity mitogen-activated protein kinase kinase 1 (MAP2K1, Homo sapiens, UniProt Q02750)

Cc1nc(Cc2cccc(C(F)(F)F)c2)sc1-c1ccc(C(N)=O)nc1 — remaining binding (cell-free assay, competition with immobilised ligand; 1 µM): 100%
CN1CC[C@H](c2c(O)cc(O)c3c(=O)cc(-c4ccccc4Cl)oc23)[C@H](O)C1 — remaining binding (cell-free assay, competition with immobilised ligand; 0.1 µM): 92%
C[C@H]1CCN(c2nccc(-c3cnn4ncccc34)n2)C1 — remaining binding (binding, competition with immobilised ligand; 1 µM): 66%
O=C(c1ccc(Nc2ncc(Cl)c(-c3ccc(Cl)s3)n2)cc1)N1CCC(N2CCCC2)CC1 — remaining binding (binding, competition with immobilised ligand; 1 µM): 18%
CCN(CC)Cc1cc(Nc2ccnc3cc(Cl)ccc23)ccc1O — remaining binding (cell-free assay, competition with immobilised ligand; 0.1 µM): 95%
CC(=O)N1CCC(c2ccc(C(=O)NC(=N)N)cc2C(F)(F)F)CC1 — remaining binding (cell-free assay, competition with immobilised ligand; 1 µM): 97%
O=C(Nc1c[nH]nc1C(=O)NC1CCNCC1)c1cc(F)cc(F)c1 — remaining binding (binding, competition with immobilised ligand; 1 µM): 80%
Cc1nc(Nc2ncc(C(=O)Nc3c(C)cccc3Cl)s2)cc(N2CCN(CCO)CC2)n1 — remaining binding (cell-free assay, competition with immobilised ligand; 0.1 µM): 89%
C[C@@H]1CN(c2ccc3ncc(-c4ccc5[nH]nc(C6CC6)c5c4)n3n2)C[C@H](C)O1 — remaining binding (binding, competition with immobilised ligand; 0.5 µM): 100%
c1cnn2ncc(-c3ccnc(N4CCC45COC5)n3)c2c1 — remaining binding (binding, competition with immobilised ligand; 1 µM): 69%
C[C@H](c1ccc(F)cc1)N(Cc1cccc(C(=O)O)c1)C(=O)c1cnc2ccccc2c1 — remaining binding (cell-free assay, competition with immobilised ligand; 1 µM): 100%
F[C@@H]1CCN(c2nccc(-c3cnn4ncccc34)n2)C1 — remaining binding (binding; 1 µM): 89%
CNC(=O)[C@@H]1CC[C@@H](n2c(-c3ccc4cnccc4c3)nc3ccc(C(=O)NCc4cccc(C(N)=O)c4)cc32)C1 — remaining binding (binding, competition with immobilised ligand; 1 µM): 100%
CNC(=O)c1cc(Oc2ccc(NC(=O)Nc3ccc(Cl)c(C(F)(F)F)c3)cc2)ccn1 — remaining binding (cell-free assay, competition with immobilised ligand; 10 µM): 99%
N#CC1(c2ccccn2)CCN(Cc2cc(C(=O)N3CCCC3)c(=O)n3ccccc23)CC1 — remaining binding (cell-free assay, competition with immobilised ligand; 1 µM): 100%
CN(c1nccc(-c2cnn3ncccc23)n1)C1CC1 — remaining binding (binding; 1 µM): 100%
O=C(NCc1ncc(C(F)(F)F)cc1Cl)c1ccc2c(c1)C1(CCS(=O)(=O)CC1)[C@@H](C1CC1)N2S(=O)(=O)c1ccc(F)cc1 — remaining binding (cell-free assay, competition with immobilised ligand; 1 µM): 91%
Cc1ccc(NC(=O)c2ccc(CN3CCN(C)CC3)cc2)cc1Nc1nccc(-c2cccnc2)n1 — remaining binding (cell-free assay, competition with immobilised ligand; 10 µM): 94%
O=C(c1ccc(Nc2nccc(-c3cc4ccccc4s3)n2)cc1)N1CCC(N2CCCC2)CC1 — remaining binding (binding, competition with immobilised ligand; 1 µM): 54%
Cc1noc([C@H]2C[C@@H](c3ccc(C(F)(F)F)cc3)CN(C(=O)N3CCS(=O)(=O)C3)C2)n1 — remaining binding (cell-free assay, competition with immobilised ligand; 1 µM): 100%
O=C(NCCCN1CCOCC1)c1ccc(Nc2ncc(Cl)c(-c3ccc(Cl)s3)n2)cc1 — remaining binding (binding, competition with immobilised ligand; 1 µM): 63%
COc1ncc2cc3ccccc3nc2c1C#N — remaining binding (cell-free assay, competition with immobilised ligand; 5 µM): 90%
CN(C)c1ncc(F)c(-c2cnn3ncccc23)n1 — remaining binding (binding, competition with immobilised ligand; 1 µM): 78%
CC(C)(C)c1ccc(-c2nc(CBr)nn2-c2cccc(O)c2)cc1 — remaining binding (cell-free assay, competition with immobilised ligand; 10 µM): 83%
C[C@@H](c1cccc(C#N)c1)n1cc(Cl)cc(C(N)=O)c1=N — remaining binding (cell-free assay, competition with immobilised ligand; 1 µM): 80%
COc1cc2ncnc(Nc3ccc(F)c(Cl)c3)c2cc1OCCCN1CCOCC1 — remaining binding (cell-free assay, competition with immobilised ligand; 10 µM): 83%
N#Cc1ccccc1CSc1nnc2c(n1)[nH]c1ccccc12 — remaining binding (binding, competition with immobilised ligand; 10 µM): 95%
CS(=O)(=O)CCNCc1ccc(-c2ccc3ncnc(Nc4ccc(OCc5cccc(F)c5)c(Cl)c4)c3c2)o1 — remaining binding (cell-free assay, competition with immobilised ligand; 10 µM): 87%
CC1=C(C#N)C(c2ccc3c(c2)c(NC(=O)c2ccccc2C)nn3C)C(C#N)=C(C)N1 — remaining binding (cell-free assay, competition with immobilised ligand; 1 µM): 87%
Cc1c(-c2ccccc2)oc2c(C(=O)OCCN3CCCCC3)cccc2c1=O — remaining binding (cell-free assay, competition with immobilised ligand; 0.1 µM): 94%
CCN1CCN(Cc2ccc(C(=O)Nc3ccc(C)c(Oc4ccc5c(c4)CC(=O)N5)c3)cc2C(F)(F)F)CC1 — remaining binding (binding, competition with immobilised ligand; 1 µM): 100%
Nc1ncc2c(n1)-c1c([nH]c3ccc(C#CC4CC4)cc13)CCCC2 — remaining binding (binding, competition with immobilised ligand; 1 µM): 100%
